Test results: ChEMBL document CHEMBL3808288, “Identification and in Vivo Evaluation of Liver X Receptor β-Selective Agonists for the Potential Treatment of Alzheimer's Disease” (J Med Chem, 2016)
≈ marks a conversion by molar mass, not a printed value.

Key:
[1] = target: T1, Oxysterols receptor LXR-beta (Homo sapiens, UniProt P55055); test: Agonist activity at GST-tagged LXRbeta-LBD (unknown origin) by LanthaScreen TR-FRET liver X receptor coactivator assay
T1 sequence (P55055 whole entry): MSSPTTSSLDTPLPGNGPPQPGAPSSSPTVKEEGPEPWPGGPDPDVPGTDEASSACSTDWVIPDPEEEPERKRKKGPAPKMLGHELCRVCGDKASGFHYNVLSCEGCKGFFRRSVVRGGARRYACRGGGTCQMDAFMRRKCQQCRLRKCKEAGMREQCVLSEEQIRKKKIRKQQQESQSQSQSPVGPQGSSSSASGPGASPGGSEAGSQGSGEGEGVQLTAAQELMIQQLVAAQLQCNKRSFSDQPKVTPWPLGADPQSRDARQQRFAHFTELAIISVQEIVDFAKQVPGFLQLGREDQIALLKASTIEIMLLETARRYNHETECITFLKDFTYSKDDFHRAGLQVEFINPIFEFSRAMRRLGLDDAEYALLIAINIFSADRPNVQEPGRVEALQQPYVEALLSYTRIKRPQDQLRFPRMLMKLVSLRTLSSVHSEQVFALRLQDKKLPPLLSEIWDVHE
Summary of the method: (§1)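 Cofactor recruitment assay using the ligand binding domains of LXRβ or LXRα. The read-out was EC50 and Emax, with Emax relative to a full agonist control.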

[2] = target: T2, Oxysterols receptor LXR-beta (Homo sapiens) (UniProt P55055); test: Agonist activity at GST-tagged LXRbeta-LBD (unknown origin) by LanthaScreen TR-FRET liver X receptor coactivator assay relative to T1317; summary of the method: as §1
T2 sequence (whole entry): T1 sequence (P55055 whole entry)

[3] = target: T3, Oxysterols receptor LXR-alpha (Homo sapiens, UniProt Q13133); test: Agonist activity at GST-tagged LXRalpha-LBD (unknown origin) by LanthaScreen TR-FRET liver X receptor coactivator assay; summary of the method: as §1
T3 sequence (Q13133 whole entry): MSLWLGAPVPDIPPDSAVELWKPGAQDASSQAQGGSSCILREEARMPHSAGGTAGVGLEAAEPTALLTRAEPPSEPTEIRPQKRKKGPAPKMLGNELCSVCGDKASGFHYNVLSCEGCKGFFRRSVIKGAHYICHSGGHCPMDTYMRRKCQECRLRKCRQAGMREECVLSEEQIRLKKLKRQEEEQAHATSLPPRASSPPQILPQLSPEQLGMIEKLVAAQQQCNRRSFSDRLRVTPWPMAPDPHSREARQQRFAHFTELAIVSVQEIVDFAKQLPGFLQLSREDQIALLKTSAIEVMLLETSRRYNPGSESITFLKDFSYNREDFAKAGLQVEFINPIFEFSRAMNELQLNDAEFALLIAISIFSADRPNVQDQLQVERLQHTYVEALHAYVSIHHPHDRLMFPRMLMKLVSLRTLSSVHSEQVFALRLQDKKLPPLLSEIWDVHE

[4] = target: T4, Oxysterols receptor LXR-alpha (Homo sapiens) (UniProt Q13133); test: Agonist activity at GST-tagged LXRalpha-LBD (unknown origin) by LanthaScreen TR-FRET liver X receptor coactivator assay T1317; summary of the method: as §1
T4 sequence (whole entry): T3 sequence (Q13133 whole entry)

[5] = target: T4, Oxysterols receptor LXR-alpha (Homo sapiens); test: (§2) Agonist activity at LXRalpha (unknown origin) expressed in human HepG2 cells co-expressing ABCA1 promoter measured after 48 hrs by cell-based transactivation assay
[6] = target: T3, Oxysterols receptor LXR-alpha; test: as §2
[7] = target: T1, Oxysterols receptor LXR-beta; test: (§3) Agonist activity at LXRbeta (unknown origin) expressed in human H4 cells co-expressing ABCA1 promoter measured after 48 hrs by cell-based transactivation assay
[8] = target: T2, Oxysterols receptor LXR-beta (Homo sapiens); test: as §3
P-gp [9] = test: Efflux ratio in MDCK cells expressing human P-gp assessed as ratio of permeability across basolateral to apical side over apical to basolateral side; assay type: ADME, cell-based, Canis lupus familiaris; details: dog, MDCK-MDR1
[10] = Solubility of the compound at pH 2; assay type: physicochemical; details: buffer
P-gp [11] = test: Efflux ratio in MDCK cells expressing rat P-gp assessed as ratio of permeability across basolateral to apical side over apical to basolateral side; assay type: ADME, cell-based, Canis lupus familiaris; details: dog, MDCK-MDR1

CN(C)C(=O)c1ccc(-c2cnc(N3CCN(C(=O)OC(C)(C)C)CC3)c(C#N)c2)cc1Cl
EC50 [1]: 940 nM | Emax [2]: 106% | EC50 [3]: 1480 nM | Emax [4]: 50% | Emax [5]: 40% | EC50 [6]: 280 nM | EC50 [7]: 770 nM | Emax [8]: 103%

CN(C)C(=O)c1ccc(N2CCC(C3CCN(C(=O)[C@](O)(c4ccccc4)C(F)(F)F)CC3)CC2)cc1Cl
efflux ratio (P-gp [9]): 1.8 | solubility [10]: 197 µM (≈ 109 µg/mL) | efflux ratio (P-gp [11]): 4.3 | Emax [5]: 24% | EC50 [6]: 500 nM | EC50 [7]: 550 nM | Emax [8]: 91%
